Assay results collected from several papers.

| SMILES | tested on | assay | system | conditions | quantity | value |
| --- | --- | --- | --- | --- | --- | --- |
| CC(C)n1c(C2CCNCC2)nc2c([N+](=O)[O-])c(Br)c(Br)cc21 |  |  | human, plasma | oral, 100 mg, patients | Cmax | 73.2 ng/mL |
| COc1ccc(NC(=O)Nc2ccc(-c3cn(Cc4ccc(Br)cc4)nn3)cc2)cc1 | L02 | cell growth or viability, CCK-8 |  | 50 µM, 72 h | viability | 91.1% |
| O=C(COc1ccc(Cl)cc1)NC12CC(c3nnc([C@H]4C[C@@H](OC(F)(F)F)C4)o3)(C1)C2 |  |  | human, plasma | oral, 100 mg, multiple doses, once daily, steady state, healthy volunteers | Cmax | 5.39 µM |
| O=C(Nc1ccc(Cl)cc1)Nc1ccc(-c2cn(Cc3cccc(Cl)c3)nn2)cc1 | L02 | cell growth or viability, CCK-8 |  | 50 µM, 72 h | viability | 92.6% |
| COc1ccc(-c2c(Nc3ccccn3)[nH]c3c(C4=CCCCC4)c(-c4ccccc4)nn3c2=O)cc1 |  |  | human, plasma | oral, 150 mg once daily, multiple doses, patients | Cmax | 4960 ng/mL |
| O=C(NCc1cn(Cc2cccc(Cl)c2)nn1)Nc1ccc(Cl)cc1 | L02 | cell growth or viability, CCK-8 |  | 50 µM, 72 h | viability | 100% |
| COc1ccc(NC(=O)NCc2cn(Cc3ccc(Br)cc3)nn2)cc1 | L02 | cell growth or viability, CCK-8 |  | 50 µM, 72 h | viability | 119% |
| COc1ccc2c(c1)CN(C(=O)CCN1CCC(Cc3ccccc3)CC1)CC[S@@+]2[O-] |  |  | male human, plasma | intravenous, 0.05 mg/kg, healthy volunteers | Cmax | 130 ng/mL |
| COc1ccc(NC(=O)Nc2ccc(-c3cn(Cc4cccc(Cl)c4)nn3)cc2)cc1 | L02 | cell growth or viability, CCK-8 |  | 50 µM, 72 h | viability | 114% |
| CNC(C)(C)COCC(=O)N1CCC[C@H](C(=O)NCc2nc(-c3ccc(C(F)(F)F)cc3)cs2)C1 |  |  | Caco-2 |  | efflux ratio | 180 |
| COc1ccc(NC(=O)NCc2cn(Cc3ccc(Cl)cc3)nn2)cc1 | L02 | cell growth or viability, CCK-8 |  | 50 µM, 72 h | viability | 121% |
| O=C(NCc1cn(Cc2ccc(Cl)cc2)nn1)Nc1ccc(Cl)cc1 | L02 | cell growth or viability, CCK-8 |  | 50 µM, 72 h | viability | 127% |
